Most compounds without a hit are left out; they make up all but 1.8% or so of the library.
Jurkat NFkB inh: inhibitors of induced NF-kB luciferase reporter, primary screen, TCR NF-kB activation inhibitor project, cell-based, luminescence, uHTS; 0.53% of 330,000 active; inhibition, % at 4 µM; Jurkat, PMA/ionomycin-induced NF-kB luciferase reporter; AID 435003, 2010; in the data active = inhibition above about 50%
NR2E3 ag-1: NR2E3 agonists in two-hybrid cells, primary screen, cell-based, luminescence, CHO-S, Gal4-NCOR/VP16-NR2E3; Photoreceptor-specific nuclear receptor (Homo sapiens), Q9Y5X4; luciferase; inhibition of corepressor binding, % at 3.98 µM; 0.35% of 360,000 active;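 active = inhibition above the mean of all tested compounds plus 3 SD, cut at about 70% in these data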;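 also: higher means lower luciferase signal from less NR2E3 corepressor binding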
Target sequence (Q9Y5X4 whole entry, looked up, the tested form may be a part): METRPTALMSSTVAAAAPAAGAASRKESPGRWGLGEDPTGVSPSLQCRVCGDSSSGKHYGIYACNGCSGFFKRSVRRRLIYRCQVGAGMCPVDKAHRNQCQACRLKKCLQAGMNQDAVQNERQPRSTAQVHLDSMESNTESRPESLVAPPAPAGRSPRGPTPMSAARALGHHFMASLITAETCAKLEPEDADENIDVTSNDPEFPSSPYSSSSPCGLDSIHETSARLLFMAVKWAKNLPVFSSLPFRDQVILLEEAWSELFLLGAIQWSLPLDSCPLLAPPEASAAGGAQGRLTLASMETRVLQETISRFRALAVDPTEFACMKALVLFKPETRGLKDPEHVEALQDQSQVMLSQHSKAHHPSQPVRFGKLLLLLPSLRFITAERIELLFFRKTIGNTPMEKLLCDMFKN
NR2E3 ag-2: inhibitors of NR2E3-RetCOR corepressor binding, primary screen, NR2E3 agonist project, biochemical, TR-FRET, GST-NR2E3, biotin-RetCOR | 1536-well | inhibition of corepressor binding, % at 4.78 µM | 0.12% of 320,000 active | AID 2300, 2010;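 active = percent inhibition above the cutoff of mean plus 3 SD of all tested compounds, set per screening campaign, cut at about 20% in these data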
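system = GST-tagged NR2E3 plus biotinylated RetCOR corepressor | input = 1.35 nM GST-NR2E3 | also added = 7 nM biotin-RetCOR | schedule = 5 h incubation at 4 °C | measured by = TR-FRET with europium anti-GST and streptavidin-D2, 340 nm excitation | read-out = percent loss of FRET ratio relative to control wells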
697 NFkB inh: inhibitors of PMA/ionomycin-induced NF-kB reporter, 697 cells, primary screen, B-cell NF-kB inhibitor project, cell-based, luminescence, uHTS | 697 B-cell NF-kB luciferase reporter, 16 h | inhibition, % at 4 µM | 0.33% of 330,000 active | AID 435022, 2010; in the data active = inhibition above about 35%
Gli-Sufu antag: Gli-Sufu pathway antagonists, primary screen, luciferase luminescence, Sufu-KO-LIGHT cells, uHTS; Sufu-KO-LIGHT fibroblasts, Gli luciferase reporter luminescence; inhibition, % at 5 µM; 0.74% of 340,000 active; AID 588413, 2011;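 active = inhibition above about 55%, limit read from the data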
GalR3 antag: GalR3 antagonists in HEK293 cells, primary screen, cell-based, fluorescence readout | Galanin receptor type 3 (Homo sapiens), O60755 | AID 651719, 2012 | HEK293 GalR3-CNG cAMP membrane potential fluorescence; galR3 body fused to GalR1 C-terminus | 0.44% of 360,000 active | inhibition, % at 3 µM;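 active = inhibition above the screen-wide average plus 3 SD, cut at about 13% in these data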;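 also: forskolin and galanin both at EC90 stimulate the cells; cAMP rise reported by CNG channel membrane potential dye signal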
Target sequence (O60755 1-299 limits assumed): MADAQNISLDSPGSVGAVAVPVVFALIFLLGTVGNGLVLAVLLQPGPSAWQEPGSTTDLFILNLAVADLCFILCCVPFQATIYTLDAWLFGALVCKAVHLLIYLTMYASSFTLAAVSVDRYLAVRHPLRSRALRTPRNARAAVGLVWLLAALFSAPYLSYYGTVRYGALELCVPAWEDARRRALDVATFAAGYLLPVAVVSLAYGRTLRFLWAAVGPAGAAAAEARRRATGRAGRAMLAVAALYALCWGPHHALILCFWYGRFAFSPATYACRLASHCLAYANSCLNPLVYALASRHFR
Jurkat NFkB conf: PMA/ionomycin-induced NF-kB reporter inhibitors, Jurkat retest, confirmation, T-cell NF-kB inhibitor project, cell-based, luminescence, single concentration; shares compounds with Jurkat NFkB inh; Jurkat NF-kB luciferase, 16 h; inhibition, % at 4 µM; 27% of 2,700 active;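 active = inhibition reaching about 45% at 4 µM in either replicate, limit read from the data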
697 NFkB conf: PMA/ionomycin-induced NF-kB reporter inhibitors, 697 retest, confirmation, B-cell NF-kB inhibitor project, cell-based, luminescence, single concentration | shares compounds with 697 NFkB inh | 697 B-cell NF-kB luciferase, 16 h | inhibition, % at 4 µM | 35% of 2,000 active | AID 449746, 2010; in the data active = inhibition mostly above about 28%, no sharp cut-off; inactive = mostly below about 22%
Gli antag conf: Gli-SUFU pathway antagonists, confirmation, single concentration, luciferase luminescence, Sufu-KO-LIGHT cells; shares compounds with Gli-Sufu antag; AID 602428, 2012; 40% of 2,500 active; Gli luciferase reporter; inhibition, % at 5 µM;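 active = mean inhibition at 5 µM reaching about 45%, limit read from the data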
SufuKO cytotox: cytotoxicity in Sufu-KO-LIGHT cells, confirmation, cytotoxicity control for Gli-SUFU antagonist project, cell-based, ATP luminescence, single concentration | shares compounds with Gli-Sufu antag | cytotoxicity, % at 5 µM | 32% of 2,500 active;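 active = mean cytotoxicity at 5 µM above about 25%, limit read from the data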;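 also: cells exposed to compound overnight for roughly 16 to 18 hours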
Wnt3a cs: Wnt3a reporter signal inhibition, confirmation, counter-screen for Gli-SUFU antagonist project, Wnt-LIGHT cells, luminescence, single concentration; shares compounds with Gli-Sufu antag; Wnt3a-driven luciferase reporter; inhibition, % at 6.25 µM; 20% of 2,500 active;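 active = mean inhibition above about 25%, limit read from the data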
NR2E3 ag confirm: NR2E3 agonist confirmation in cells, cell-based, luminescence, CHO-S two-hybrid. shares compounds with NR2E3 ag-1. CHO-S mammalian two-hybrid NR2E3-NCOR, luciferase luminescence. inhibition, % at 3.98 µM. 51% of 2,300 active;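 active = average inhibition above a cutoff equal to the mean inhibition of all tested compounds plus one SD, cut at about 70% in these data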
GAL4-VP16 luc: GAL4-VP16 reporter modulators, confirmation, counter-screen for NR2E3 agonist project, cell-based, luminescence, CHO-S, high throughput | shares compounds with NR2E3 ag-1 | CHO-S GAL4-VP16 luciferase reporter | inhibition, % at 3.98 µM | 29% of 2,300 active | AID 624379, 2012;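 active = mean inhibition above a cutoff equal to the average over all tested compounds plus one standard deviation, cut at about 70% in these data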;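 also: luciferase from a UAS reporter driven by GAL4-VP16 transactivation; higher means less reporter light so more repression of VP16 activity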
Of the large screens only hits and unclear results are named; the others gave an inactive call (follow-up assays come after a bar, where shown).

C[C@H]1CNCCN1c1ccc(N2CC[C@H](O)C2)c(C#N)c1	none (no result: Jurkat NFkB inh, NR2E3 ag-1, NR2E3 ag-2, 697 NFkB inh, Gli-Sufu antag)
Cc1ccc(-c2cc(-c3ccc(C)cc3)[n+](-c3ccccc3)c(-c3ccc(C)cc3)c2)cc1	Jurkat NFkB inh 97, NR2E3 ag-1 100, Gli-Sufu antag 91 (no result: GalR3 antag) | Jurkat NFkB conf 86 | NR2E3 ag confirm 100 | GAL4-VP16 luc 96
c1ccc(N2C3C4CC(C5CCCC54)C32)cc1 (configuration not stated)	none (no result: Jurkat NFkB inh, NR2E3 ag-2, 697 NFkB inh)
C=C1C(O)[C@@H]2O[C@]3(CC[C@H](/C=C/C(C)[C@@H]4CC(C)=CC5(O[C@H](C[C@@](C)(O)C(=O)O)CCC5O)O4)O3)CC[C@H]2O[C@@H]1C(O)CC(C)[C@H]1OC2(CCCCO2)CCC1C (some centres not stated)	Jurkat NFkB inh 101, 697 NFkB inh 100, Gli-Sufu antag 93 (no result: NR2E3 ag-1, NR2E3 ag-2, GalR3 antag) | Jurkat NFkB conf 99 | 697 NFkB conf 79
CN(C)c1ccc(-[n+]2c(-c3ccccc3)cc(-c3ccccc3)cc2-c2ccccc2)cc1	Jurkat NFkB inh 99, Gli-Sufu antag 90 (no result: NR2E3 ag-2) | Jurkat NFkB conf 62 | NR2E3 ag confirm 96 | GAL4-VP16 luc inactive
COC(=O)C1C(c2ccc(I)cc2)CC2CCC1N2C (configuration not stated)	none (no result: Jurkat NFkB inh, NR2E3 ag-1, NR2E3 ag-2, 697 NFkB inh, Gli-Sufu antag)
CCN1C[C@]2(CO)CC[C@H](OC)[C@@]34C2[C@H](OC)[C@@](O)(C13)[C@@]1(O)C[C@H](OC)[C@H]2C[C@@H]4[C@@H]1[C@H]2OC	none
C[n+]1c(-c2ccccc2)c2cc(N)ccc2c2ccc(N)cc21	Jurkat NFkB inh 67, 697 NFkB inh 58 | Jurkat NFkB conf 62 | 697 NFkB conf 54
COc1ccc(CN2Cc3cnnn3-c3ccccc3C2C#N)cc1 (configuration not stated)	none (no result: Jurkat NFkB inh, NR2E3 ag-2, 697 NFkB inh)
c1cc(C2N3CCCN2CC3)ccn1 (configuration not stated)	none
COC(=O)[C@]12OC[C@]34C([C@@H](O)[C@@H]1O)[C@]1(C)CC(=O)C(O)=C(C)[C@@H]1C[C@H]3OC(=O)[C@H](O)[C@@H]24 (some centres not stated)	Jurkat NFkB inh 66 | Jurkat NFkB conf 86 | NR2E3 ag confirm inactive | GAL4-VP16 luc inactive
COC(=O)C[C@]1(C(=O)OC)CN(C#N)N(c2ccc(Cl)cc2)C12c1ccccc1-c1ccccc12	Jurkat NFkB inh 97, NR2E3 ag-1 89 | Jurkat NFkB conf 77 | NR2E3 ag confirm 80 | GAL4-VP16 luc inactive
CC(C)(C)n1cc(C(=O)c2ccc3ccccc3c2O)cn1	none | Jurkat NFkB conf inactive | 697 NFkB conf inactive
C=CCn1c(O)c(C(C)=NCC2CCCO2)c(=O)[nH]c1=O (configuration not stated)	none
O=C(Cc1cccs1)N1Cc2ccccc2-n2nncc2C1	none (no result: Jurkat NFkB inh, NR2E3 ag-2, 697 NFkB inh, Gli-Sufu antag)
CC(C)(O)/C=C/C(=O)[C@](C)(O)C1[C@H](O)C[C@@]2(C)C3CC=C4C(C[C@H](O)[C@@H](O)C4(C)C)[C@]3(C)C(=O)C[C@]12C (some centres not stated)	Jurkat NFkB inh 62, 697 NFkB inh 41, Gli-Sufu antag 72 (no result: NR2E3 ag-2, GalR3 antag) | Jurkat NFkB conf inactive | 697 NFkB conf 50
C=CC[C@@H](CC/C=C/C=C/CC/C=C\[C@@H]1CSC([C@@H]2C[C@@H]2C)=N1)OC	Jurkat NFkB inh 74 (no result: NR2E3 ag-2, GalR3 antag) | Jurkat NFkB conf 52 | 697 NFkB conf inactive
O=C1/C(=C/c2ccccc2)C[C@@]2(O)[C@H]3Cc4ccc(O)c5c4[C@@]2(CCN3CC2CC2)C1O5 (some centres not stated)	Jurkat NFkB inh 85, 697 NFkB inh 55 (no result: NR2E3 ag-2, GalR3 antag) | Jurkat NFkB conf inactive | 697 NFkB conf 50
Nc1ccccc1C(=O)OCCOc1ccccc1	none | Jurkat NFkB conf inactive | 697 NFkB conf inactive
CCN1CCC(N(C)C2CCCCC2)CC1	none
COc1ccc(C[C@H]2NC[C@H](O)[C@H]2OC(C)=O)cc1	Jurkat NFkB inh 100, NR2E3 ag-1 104, 697 NFkB inh 100, Gli-Sufu antag 87 | Jurkat NFkB conf 99 | 697 NFkB conf 94 | Gli antag conf 92 | SufuKO cytotox 75 | Wnt3a cs 104 | NR2E3 ag confirm 99 | GAL4-VP16 luc 99
COc1ccc(CN2Cc3cc(-c4cccc(F)c4)ccc3-n3nncc3C2)cc1	none (no result: Jurkat NFkB inh, NR2E3 ag-2, 697 NFkB inh, Gli-Sufu antag)
CCOC(=O)c1c(C)n(C(C)C)c2ccc(OC)cc12	none
Oc1ccc2c3c1O[C@H]1c4[nH]c5c(c4CC4(O)C(C2)N(CC2CC2)CCC314)CC1(O)[C@H]2Cc3ccc(O)c4c3[C@@]1(CCN2CC1CC1)C5O4 (some centres not stated)	none (no result: Jurkat NFkB inh, NR2E3 ag-1, NR2E3 ag-2, 697 NFkB inh, Gli-Sufu antag)
COc1cc2c(c(OC)c1OC)-c1ccc(O)cc1[C@@H](NC(C)=O)CC2	Jurkat NFkB inh 77 | Jurkat NFkB conf 64 | 697 NFkB conf inactive
CCOP(=O)(OCC)C1(C(=O)O)CCCC1	none
